The values that follow come from ChEMBL document CHEMBL4715702, “Overcoming multidrug resistance by targeting mitochondria with NO-donating doxorubicins” (Bioorg Med Chem, 2016).

One may read the half-life as how long it takes for the measured level to halve.

The nature of data set [1]: Prodrug release in human HT-29 cells assessed as increase in NO level by measuring nitrite release at 5 uM incubated for 24 hrs by spectrophotometric analysis. The class given is ADME, cell-based. Conditions: ht-29, 24 h. The procedure, abridged:
(§1)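 After 24 h culture with 5 µmol/L compound, medium mixed 1:1 with Griess reagent, 10 min 37°C in dark, absorbance 540 nm. Cell-free blank subtracted; nitrite expressed as nmol/mg cell protein. HT29/dx maintained in 200 nmol/L DOXO. Triplicate, mean ± SD (n = 3).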

Data set [2] can be described thus: Prodrug release in doxorubicin-resistant human HT-29 cells assessed as increase in NO level by measuring induction of P-glycoprotein nitration in plasma membrane at 5 uM incubated for 24 hrs by western blot analysis. The class given is cell membranes, Cell membrane. To be noted: ht-29, 24 h. The procedure, abridged:
(§2)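 Cells 24 h with 5 µmol/L compound. Plasma-membrane proteins isolated by surface biotinylation, 50 µg run on SDS-PAGE, probed for Pgp with pancadherin loading control; nitration detected by Western blot, peroxidase secondary and chemiluminescence. Representative of three experiments.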
On the technique in general: A western blot detects proteins with antibodies after separation by electrophoresis.

Data set [3] relates to H9c2. Kind of data set: Cardiotoxicity against rat H9c2 cells assessed as LDH release at 5 uM incubated for 24 hrs. The data set is classed as toxicity, cell-based. Conditions: h9c2, 24 h. The procedure, abridged:
(§3)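 Extracellular medium spun 12,000 × g 5 min; cells detached, sonicated in 82.3 mmol/L triethanolamine phosphate-HCl pH 7.6. LDH activity read in medium and lysate at 340 nm over 6 min, as µmol NADH oxidized/min/dish; extracellular LDH given as % of total dish activity. Compounds from DMSO stock, 5 µM final, 1% DMSO; controls 1% DMSO. Triplicate, mean ± SD.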
On the technique in general: LDH in the medium is a marker of cell lysis.

Data set [4] in a line: Prodrug release in human HT-29 cells assessed as increase in NO level by measuring mitochondria associated MRP1/BCRP nitration mediated drug uptake at 5 uM incubated for 24 hrs by spectrofluorometric analysis. The data set is classed as ADME. To be noted: ht-29, 24 h. The method, boiled down: (§4)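 Cells 24 h with 5 µmol/L compound; mitochondrial fractions isolated (porin check by immunoblot), DOXO measured fluorimetrically (ex 475/em 553 nm) with blank subtraction and calibration curve; expressed as nmol DOXO/mg mitochondrial protein. Triplicate, mean ± SD.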

The test system of data set [5] is HT-29. Nature of the data set: Induction of apoptosis in doxorubicin-resistant human HT29 cells assessed as activation of caspase 3 using DEVD-AMC substrate at 5 uM incubated for 24 hrs by fluorescence based assay. The data set is classed as functional, cell-based. The method, boiled down:
(§5)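 Cells 24 h in 5 µmol/L compound or fresh medium, lysed in HEPES/KOH buffer pH 7.5. 20 µg lysate incubated 1 h at 37°C with 20 µmol/L LEHD-AMC (caspase 9) or DEVD-AMC (caspase 3) in HEPES/CHAPS/sucrose/DTT buffer pH 7.5. Stopped with ice-cold 0.1% TCA; AMC fluorescence ex 380/em 460 nm, converted to nmol AMC/µg protein via AMC standards. Triplicate.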

Data set [6] has as its system HT-29. Nature of the data set: Upregulation of iNOS protein expression in doxorubicin-resistant human HT-29 cells. The class given is functional, cell-based. The method, boiled down:
(§6)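 HT29 and HT29/dx cells incubated 24 h with compound or fresh medium; lysed in MLB buffer pH 7.5, sonicated, centrifuged 13,000 x g 10 min 4°C; iNOS detected in whole-cell lysate by Western blotting.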

Data set [7] is described as follows: Prodrug release in human HT-29 cells assessed as increase in NO level by measuring induction of P-glycoprotein nitration in plasma membrane at 5 uM incubated for 24 hrs by western blot analysis. The data set is classed as cell membranes, Cell membrane. To be noted: ht-29, 24 h. The procedure, abridged:
as §2

Data set [8] concerns HT-29. Nature of the data set: Cytotoxicity against human HT-29 cells assessed as LDH release at 5 uM incubated for 24 hrs. The data set is classed as functional, cell-based. The procedure, abridged: as §3
For data set [9], the system named is HT-29. Kind of data set: Cytotoxicity against doxorubicin-resistant human HT-29 cells assessed as LDH release at 5 uM incubated for 24 hrs. The data set is classed as functional, cell-based. The method, boiled down:
as §3

Data set [10] can be described thus: Prodrug release in doxorubicin-resistant human HT-29 cells assessed as increase in NO level by measuring nitrite release at 5 uM incubated for 24 hrs by spectrophotometric analysis. The class given is ADME, cell-based. To be noted: ht-29, 24 h. The procedure, abridged:
as §1

Data set [11] relates to HT-29. Kind of data set: Induction of apoptosis in human HT29 cells assessed as activation of caspase 3 using DEVD-AMC substrate at 5 uM incubated for 24 hrs by fluorescence based assay. The data set is classed as functional, cell-based. The method, boiled down:
as §5

The nature of data set [12]: Stability of the compound assessed as human serum esterase-mediated compound hydrolysis by measuring half life at 100 uM by RP-HPLC analysis. The class given is ADME, cell-free. The procedure, abridged: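 Compound from 10 mM DMSO stock added to human male AB serum preheated to 37 °C, 100 µM final, incubated at 37 ± 0.5 °C. Aliquots deproteinized with acetonitrile/0.1% HCOOH, centrifuged, filtered. Parent and degradation products quantified by RP-HPLC (234 and 480 nm) against 1–100 µM calibration. At least triplicate.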

Data set [13] in a line: Prodrug release in human HT-29 cells assessed as increase in NO level by measuring plasma membrane associated MRP1/BCRP nitration mediated drug uptake at 5 uM incubated for 24 hrs by spectrofluorometric analysis. The class given is ADME, cell membranes. Conditions: ht-29, 24 h. The method, boiled down: (§7)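 Cells 24 h with 5 µmol/L compound; DOXO in whole-cell lysates measured fluorimetrically (ex 475/em 553 nm), cell-free blank subtracted, converted to nmol DOXO/mg protein by calibration curve. Triplicate, mean ± SD.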

Data set [14] in a line: Prodrug release in doxorubicin-resistant human HT-29 cells assessed as increase in NO level by measuring mitochondria associated MRP1/BCRP nitration mediated drug uptake at 5 uM incubated for 24 hrs by spectrofluorometric analysis. The data set is classed as ADME. Conditions: ht-29, 24 h. The method, boiled down:
as §4

A short description of data set [15]: Prodrug release in doxorubicin-resistant human HT-29 cells assessed as increase in NO level by measuring plasma membrane associated MRP1/BCRP nitration mediated drug uptake at 5 uM incubated for 24 hrs by spectrofluorometric analysis. The data set is classed as ADME, cell membranes. Conditions: ht-29, 24 h. The method, boiled down:
as §7

In data set [16] the test system is HT-29. Kind of data set: Induction of apoptosis in human HT29 cells assessed as activation of caspase 9 using LEHD-AMC substrate at 5 uM incubated for 24 hrs by fluorescence based assay. The class given is functional, cell-based. The method, boiled down: as §5
Data set [17] deals with HT-29. Kind of data set: Induction of apoptosis in doxorubicin-resistant human HT29 cells assessed as activation of caspase 9 using LEHD-AMC substrate at 5 uM incubated for 24 hrs by fluorescence based assay. The data set is classed as functional, cell-based. The method, boiled down: as §5
The test system of data set [18] is HT-29. Kind of data set: Upregulation of iNOS protein expression in human HT-29 cells. The class given is functional, cell-based. The method, boiled down:
as §6

Data set [19] is described as follows: Prodrug release in human HT-29 cells assessed as increase in NO level by measuring induction of P-glycoprotein nitration in mitochondria at 5 uM incubated for 24 hrs by western blot analysis. Conditions: ht-29, 24 h. The method, boiled down:
(§8)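 Cells 24 h with 5 µmol/L compound. Mitochondrial extracts, 10 µg protein, run on SDS-PAGE and probed for Pgp, porin as loading control; nitration detected by Western blot with peroxidase secondary and chemiluminescence. Representative of three experiments.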

A short description of data set [20]: Prodrug release in doxrubicin-resistant human HT-29 cells assessed as increase in NO level by measuring induction of P-glycoprotein nitration in mitochondria at 5 uM incubated for 24 hrs by western blot analysis. Conditions: ht-29, 24 h. The procedure, abridged: as §8

The source made the active and inactive calls. The calls are words filed in the database; no cut-off is given here.

In the case of `COc1cccc2c1C(=O)c1c(O)c3c(c(O)c1C2=O)C[C@@](O)(C(=O)COC(=O)c1ccc(CC(CO[N+](=O)[O-])O[N+](=O)[O-])cc1)C[C@@H]3O[C@H]1C[C@H](N)[C@H](O)[C@H](C)O1` (stereo not given in full), the Drug metabolism entry in data set [1] and in [10] was “Metabolite_Detected” throughout. The Activity entry was “Not Active” in data set [2], “Non-Toxic” in data set [3] and “Not Active” in [7]. For the same compound, the Drug uptake entry in data set [4], in data set [13], in data set [14] and in data set [15] was “Active” throughout. The outcome in data set [5], in [6], in data set [8], in [9], in data set [11] and in [16] was Active. The result in data set [17] and in data set [18] was Active. Moreover, the half-life at 100 µM in [12] was 16 h.

As for `COc1cccc2c1C(=O)c1c(O)c3c(c(O)c1C2=O)C[C@@](O)(C(=O)COC(=O)c1ccc(OCC(CO[N+](=O)[O-])O[N+](=O)[O-])cc1)C[C@@H]3O[C@H]1C[C@H](N)[C@H](O)[C@H](C)O1.Cl` (stereo not given in full), the Drug metabolism result in [1] and in [10] was “Metabolite_Detected” throughout. The Activity result in data set [2], in data set [7], in data set [19] and in data set [20] was “Not Active” each time. Moreover, the outcome in [5], in [11], in data set [16] and in [17] was inactive. In addition, the half-life at 100 µM in data set [12] is 34.7 h. In addition, the Drug uptake result in data set [13] and in data set [15] was “Active” throughout.

As to `COc1cccc2c1C(=O)c1c(O)c3c(c(O)c1C2=O)C[C@@](O)(C(=O)CO)C[C@@H]3O[C@H]1C[C@H](N)[C@H](O)[C@H](C)O1` [DOXORUBICIN], the Drug metabolism result in [1] is recorded as “Metabolite_Detected”. The Activity result in [3] is on record as “Toxic”; in data set [7], “Not Active”. For the same compound, the Drug uptake result in [4] was “Active”; in [13], “Active”; in data set [14], “Not Active”; in [15], “Not Active”. For the same compound, the outcome in data set [6] was inactive. For the same compound, the result in data set [18] was Active.

On to `COc1cccc2c1C(=O)c1c(O)c3c(c(O)c1C2=O)C[C@@](O)(C(=O)COC(=O)c1ccc(C(=O)OCO/N=[N+](\[O-])N2CCCC2)cc1)C[C@@H]3O[C@H]1C[C@H](N)[C@H](O)[C@H](C)O1.Cl`, for which the Drug metabolism entry in [1] and in data set [10] was “Metabolite_Detected” in each case. Moreover, the result in [5], in [11], in [16] and in data set [17] was inactive. Besides, the Activity entry in data set [19], in data set [15] and in data set [20] was “Not Active” each time. In data set [12], the half-life at 100 µM was 2.8 h. Also, the Drug uptake result in data set [13] is “Not Active”.

For the compound `COc1cccc2c1C(=O)c1c(O)c3c(c(O)c1C2=O)C[C@@](O)(C(=O)COC(=O)CCCCCO[N+](=O)[O-])C[C@@H]3O[C@H]1C[C@H](N)[C@H](O)[C@H](C)O1.Cl`, the Drug metabolism entry in [1] and in data set [10] was “Metabolite_Detected” in each case. For the same compound, the Activity result in data set [2] is recorded as “Not Active”. Further, the half-life at 100 µM in [12] was 4.9 h. The Drug uptake result in data set [13] and in [15] was “Active” each time.

For `COc1cccc2c1C(=O)c1c(O)c3c(c(O)c1C2=O)C[C@@](O)(C(=O)COC(=O)c1ccc(CCCO[N+](=O)[O-])cc1)C[C@@H]3O[C@H]1C[C@H](N)[C@H](O)[C@H](C)O1.Cl`, the Drug metabolism result in [1] and in [10] was “Metabolite_Detected” each time. The Activity entry in [2], in data set [7], in data set [19] and in data set [20] was “Not Active” each time. The outcome in data set [5], in data set [11], in [16] and in data set [17] was inactive. For the same compound, the half-life at 100 µM in data set [12] was 24.6 h. Besides, the Drug uptake result in data set [13] and in [15] was “Active” throughout.

As for `COc1cccc2c1C(=O)c1c(O)c3c(c(O)c1C2=O)C[C@@](O)(C(=O)COC(=O)c1ccc(OCCCO[N+](=O)[O-])cc1)C[C@@H]3O[C@H]1C[C@H](N)[C@H](O)[C@H](C)O1.Cl`, the Drug metabolism entry in data set [1] and in [10] was “Metabolite_Detected” in each case. In addition, the Activity entry in [2], in data set [7], in data set [19] and in data set [20] was “Not Active” in each case. In addition, the result in data set [5], in [11], in data set [16] and in data set [17] was inactive. Besides, the half-life at 100 µM in [12] is 26.7 h. The Drug uptake entry in data set [13] and in data set [15] was “Active” throughout.

With `COc1cccc2c1C(=O)c1c(O)c3c(c(O)c1C2=O)C[C@@](O)(C(=O)COC(=O)CCCC(CO[N+](=O)[O-])O[N+](=O)[O-])C[C@@H]3O[C@H]1C[C@H](N)[C@H](O)[C@H](C)O1.Cl` (stereo not given in full), the Drug metabolism result in data set [1] and in data set [10] was “Metabolite_Detected” each time. In addition, the outcome in data set [5], in data set [11], in [16] and in [17] was inactive. The half-life at 100 µM in data set [12] was 6 h.
